Experimental data: ChEMBL document CHEMBL1649289, “Paradoxical growth of Candida dubliniensis does not preclude in vivo response to echinocandin therapy” (2009)
Values after ≈ are worked out from the molar mass of the structure shown.

Experiments:
Format in all cases: functional
[1] = tested on: Candida dubliniensis; experiment: Antifungal activity against Candida dubliniensis 9453 after 24 hrs; settings: Candida dubliniensis, 9453, 24 h
In short: (§1)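 CLSI M27-A3 broth microdilution. Yeast inoculum was adjusted with a hemocytometer. MIC was read at 24 h or 48 h as the lowest concentration giving 50% growth inhibition.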

[2] = tested on: Candida dubliniensis; experiment: Antifungal activity against Candida dubliniensis 9453 after 48 hrs; settings: Candida dubliniensis, 9453, 48 h; in short: as §1
[3] = tested on: Candida dubliniensis; experiment: Antifungal activity against Candida dubliniensis 9456 after 24 hrs; settings: Candida dubliniensis, 9456, 24 h; in short: as §1
[4] = tested on: Candida dubliniensis; experiment: Antifungal activity against Candida dubliniensis 9456 after 48 hrs; settings: Candida dubliniensis, 9456, 48 h; in short: as §1
[5] = tested on: Candida dubliniensis; experiment: Antifungal activity against Candida dubliniensis 10031 after 24 hrs; settings: Candida dubliniensis, 10031, 24 h; in short: as §1
[6] = tested on: Candida dubliniensis; experiment: Antifungal activity against Candida dubliniensis 10031 after 48 hrs; settings: Candida dubliniensis, 10031, 48 h; in short: as §1
[7] = tested on: Candida dubliniensis; experiment: Antifungal activity against Candida dubliniensis 10032 after 24 hrs; settings: Candida dubliniensis, 10032, 24 h; in short: as §1
[8] = tested on: Candida dubliniensis; experiment: Antifungal activity against Candida dubliniensis 10032 after 48 hrs; settings: Candida dubliniensis, 10032, 48 h; in short: as §1
[9] = tested on: Candida dubliniensis; experiment: Antifungal activity against Candida dubliniensis 10033 after 24 hrs; settings: Candida dubliniensis, 10033, 24 h; in short: as §1
[10] = tested on: Candida dubliniensis; experiment: Antifungal activity against Candida dubliniensis 10033 after 48 hrs; settings: Candida dubliniensis, 10033, 48 h; in short: as §1
[11] = tested on: Candida dubliniensis; experiment: Antifungal activity against Candida dubliniensis 10034 after 24 hrs; settings: Candida dubliniensis, 10034, 24 h; in short: as §1
[12] = tested on: Candida dubliniensis; experiment: Antifungal activity against Candida dubliniensis 10034 after 48 hrs; settings: Candida dubliniensis, 10034, 48 h; in short: as §1
[13] = tested on: Candida dubliniensis; experiment: Antifungal activity against Candida dubliniensis 10035 after 24 hrs; settings: Candida dubliniensis, 10035, 24 h; in short: as §1
[14] = tested on: Candida dubliniensis; experiment: Antifungal activity against Candida dubliniensis 10035 after 48 hrs; settings: Candida dubliniensis, 10035, 48 h; in short: as §1
[15] = tested on: Candida dubliniensis; experiment: Antifungal activity against Candida dubliniensis 9453 by hemocytometry
In short: (§2)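 Minimal fungicidal concentration from the broth dilution test, defined as the lowest drug level giving ≥99.9% reduction in CFU/ml. Inocula were adjusted by hemocytometer.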

[16] = tested on: Candida dubliniensis; experiment: Antifungal activity against Candida dubliniensis 9456 by hemocytometry; in short: as §2
[17] = tested on: Candida dubliniensis; experiment: Antifungal activity against Candida dubliniensis 10031 by hemocytometry; in short: as §2
[18] = tested on: Candida dubliniensis; experiment: Antifungal activity against Candida dubliniensis 10032 by hemocytometry; in short: as §2
[19] = tested on: Candida dubliniensis; experiment: Antifungal activity against Candida dubliniensis 10033 by hemocytometry; in short: as §2
[20] = tested on: Candida dubliniensis; experiment: Antifungal activity against Candida dubliniensis 10034 by hemocytometry; in short: as §2
[21] = tested on: Candida dubliniensis; experiment: Antifungal activity against Candida dubliniensis 10035 by hemocytometry; in short: as §2
[22] = tested on: Candida dubliniensis; experiment: Antifungal activity against Candida dubliniensis 9453 assessed as compound concentration at which paradoxical growth of observed after 24 hrs
In short: (§3)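 In the same broth dilution (CLSI M27-A3) tests, read at 24 or 48 h, this is the range of drug concentrations over which paradoxical growth appeared. It was not set when growth occurred across the whole tested range (trailing).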

[23] = tested on: Candida dubliniensis; experiment: Antifungal activity against Candida dubliniensis 9456 assessed as compound concentration at which paradoxical growth of observed after 24 hrs; in short: as §3
[24] = tested on: Candida dubliniensis; experiment: Antifungal activity against Candida dubliniensis 10031 assessed as compound concentration at which paradoxical growth of observed after 24 hrs; in short: as §3
[25] = tested on: Candida dubliniensis; experiment: Antifungal activity against Candida dubliniensis 10033 assessed as compound concentration at which paradoxical growth of observed after 24 hrs; in short: as §3
[26] = tested on: Candida dubliniensis; experiment: Antifungal activity against Candida dubliniensis 10034 assessed as compound concentration at which paradoxical growth of observed after 24 hrs; in short: as §3
[27] = tested on: Candida dubliniensis; experiment: Antifungal activity against Candida dubliniensis FMR 10032 infected in immunosuppressed OF1 mouse assessed as fungal count in kidney at 1 mg/kg/day, iv […]
In short: (§4)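 Male OF1 mice, 10 per group, were immunosuppressed on infection day with cyclophosphamide 200 mg/kg i.p. plus 5-fluorouracil 150 mg/kg i.v., then challenged i.v. with 1.5 × 10^5 CFU. Drug was given at 1 mg/kg i.v. once daily for 5 days, starting 24 h after challenge. One day after treatment ended, kidney and spleen homogenates were plated in 10-fold dilutions on Sabouraud agar (35°C, 3 days) and mean log10 CFU was reported.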

[28] = tested on: Candida dubliniensis; experiment: Antifungal activity against Candida dubliniensis FMR 10034 infected in OF1 mouse assessed as fungal count in spleen at 1 mg/kg/day, iv […]
In short: (§5)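 Immunocompetent male OF1 mice, 10 per group, were challenged i.v. with 1.5 × 10^7 CFU. Drug was given i.v. once daily at 1 or 10 mg/kg for 3 days, starting 24 h post-challenge; controls were untreated. Mice were killed 1 day after the last dose. Kidneys and spleen were homogenized in saline, serial 10-fold dilutions were plated on Sabouraud agar at 35°C for 3 days, and mean log10 CFU was reported.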

[29] = tested on: Candida dubliniensis; experiment: Antifungal activity against Candida dubliniensis 10033 assessed as compound concentration at which paradoxical growth of observed after 48 hrs
In short: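 Broth dilution susceptibility testing of yeasts per CLSI reference method M27-A3, with inocula adjusted by hemocytometer count. Wells were read at 24 and 48 h. The paradoxical growth range is the span of drug concentrations (μg/ml) over which growth reappeared above the inhibitory concentration. Where growth occurred across the entire concentration range (trailing), no range was determined.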

[30] = tested on: Candida dubliniensis; experiment: Antifungal activity against Candida dubliniensis 10034 assessed as compound concentration at which paradoxical growth of observed after 48 hrs; in short: as §3
[31] = tested on: Candida dubliniensis; experiment: Antifungal activity against Candida dubliniensis 10035 assessed as compound concentration at which paradoxical growth of observed after 48 hrs; in short: as §3
[32] = tested on: Candida dubliniensis; experiment: Antifungal activity against Candida dubliniensis FMR 10032 infected in OF1 mouse assessed as fungal count in kidney at 10 mg/kg/day, iv […]; in short: as §5
[33] = tested on: Candida dubliniensis; experiment: Antifungal activity against Candida dubliniensis FMR 10032 infected in OF1 mouse assessed as fungal count in kidney at 1 mg/kg/day, iv […]; in short: as §5
[34] = tested on: Candida dubliniensis; experiment: Antifungal activity against Candida dubliniensis FMR 10032 infected in OF1 mouse assessed as fungal count in spleen at 10 mg/kg/day, iv […]; in short: as §5
[35] = tested on: Candida dubliniensis; experiment: Antifungal activity against Candida dubliniensis FMR 10032 infected in OF1 mouse assessed as fungal count in spleen at 1 mg/kg/day, iv […]; in short: as §5
[36] = tested on: Candida dubliniensis; experiment: Antifungal activity against Candida dubliniensis FMR 10034 infected in OF1 mouse assessed as fungal count in kidney at 10 mg/kg/day, iv […]; in short: as §5
[37] = tested on: Candida dubliniensis; experiment: Antifungal activity against Candida dubliniensis FMR 10034 infected in OF1 mouse assessed as fungal count in kidney at 1 mg/kg/day, iv […]; in short: as §5
[38] = tested on: Candida dubliniensis; experiment: Antifungal activity against Candida dubliniensis FMR 10034 infected in OF1 mouse assessed as fungal count in spleen at 10 mg/kg/day, iv […]; in short: as §5
[39] = tested on: Candida dubliniensis; experiment: Antifungal activity against Candida dubliniensis FMR 10032 infected in immunosuppressed OF1 mouse assessed as fungal count in spleen at 1 mg/kg/day, iv […]; in short: as §4
[40] = tested on: Candida dubliniensis; experiment: Antifungal activity against Candida dubliniensis FMR 10034 infected in immunosuppressed OF1 mouse assessed as fungal count in kidney at 1 mg/kg/day, iv […]; in short: as §4
[41] = tested on: Candida dubliniensis; experiment: Antifungal activity against Candida dubliniensis FMR 10034 infected in immunosuppressed OF1 mouse assessed as fungal count in spleen at 1 mg/kg/day, iv […]; in short: as §4

`CC[C@H](C)C[C@H](C)CCCCCCCCC(=O)N[C@H]1C[C@@H](O)[C@@H](NCCN)NC(=O)[C@@H]2[C@@H](O)CCN2C(=O)[C@H]([C@H](O)CCN)NC(=O)[C@H]([C@H](O)[C@@H](O)c2ccc(O)cc2)NC(=O)[C@@H]2C[C@@H](O)CN2C(=O)[C@H]([C@@H](C)O)NC1=O` [CASPOFUNGIN] was tested, and the MIC50 [1] was 0.25 mg/L (≈ 0.229 µM), the MIC50 [2] was 0.25 mg/L (≈ 0.229 µM) and the MIC50 [3] was 0.25 mg/L (≈ 0.229 µM). The MIC50 [4] was 0.25 mg/L (≈ 0.229 µM), the MIC50 [5] was 0.125 mg/L (≈ 0.114 µM) and the MIC50 [6] was 0.25 mg/L (≈ 0.229 µM). It also gave an MIC50 [7] of 0.06 mg/L (≈ 0.0549 µM), an MIC50 [8] of 0.06 mg/L (≈ 0.0549 µM) and an MIC50 [9] of 0.25 mg/L (≈ 0.229 µM). The MIC50 [10] was 0.25 mg/L (≈ 0.229 µM), the MIC50 [11] was 0.125 mg/L (≈ 0.114 µM) and the MIC50 [12] was 0.25 mg/L (≈ 0.229 µM). The MIC50 [13] was 0.06 mg/L (≈ 0.0549 µM), the MIC50 [14] was 0.06 mg/L (≈ 0.0549 µM) and the MFC [15] was > 16 mg/L. For the same molecule, the MFC [16] was > 16 mg/L, the MFC [17] was > 16 mg/L and the MFC [18] was 4 mg/L (≈ 3.66 µM). For the same molecule, the MFC [19] was > 16 mg/L, the MFC [20] was > 16 mg/L and the MFC [21] was 0.5 mg/L (≈ 0.457 µM). It also gave an Activity [22] of 8 µg/mL, an Activity [23] of 8 µg/mL and an Activity [24] of 8 µg/mL. The Activity [25] was 8 µg/mL, the Activity [26] was 16 µg/mL and the log10cfu [27] was 1.77. The log10cfu [28] was 4.21, the Activity [29] was 2 µg/mL and the Activity [30] was 1 µg/mL. For the same molecule, the Activity [31] was 8 µg/mL, the log10cfu [32] was 3.08 and the log10cfu [33] was 3.41. For the same molecule, the log10cfu [34] was 3.38, the log10cfu [35] was 3.56 and the log10cfu [36] was 4.09. The log10cfu [37] was 4.5, the log10cfu [38] was 3.89 and the log10cfu [39] was 1.26. For the same molecule, the log10cfu [40] was 3.39 and the log10cfu [41] was 2.08.
